In one assay the test system is Leishmania infantum. Description: Evaluated in vitro for antitrypanosomal activity against Leishmania infantum. It is filed as functional. The conditions noted are these: read-out: ED50 (the source's name). In a few lines: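 Primary mouse peritoneal macrophages, 30,000 per well on culture slides. After 24 h, L. infantum amastigotes from the spleen of an infected donor animal were added at a 10/1 infection ratio with two-fold drug dilutions. Incubation was 7 days at 37 °C in 5% CO2. Wright-stained slides were scored microscopically for % reduction of parasite load or infected macrophages, and ED50 was extrapolated.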

A further assay concerns MRC5. The assay can be described thus: Tested for cytotoxicity towards human MRC-5 cells. In kind it is functional. In a few lines:
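MRC-5 cells were seeded at 5000 per well and washed after 24 h. Two-fold drug dilutions (32 down to 1.6) were added in RPMI + 5% FCS, with final DMSO below 0.5%. After 7 days at 37 °C in 5% CO2, MTT absorbance at 540 nm was read as % reduction versus untreated controls to give CC50.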

Assay [1] is described as follows: Tested for cytotoxicity towards mouse peritoneal macrophages (MPM). In kind it is functional. In short, it runs like this: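 Peritoneal macrophages were harvested 48 h after potato-starch stimulation and seeded at 30,000 per well. After 24 h they were washed and given two-fold drug dilutions (32 down to 1.6) in RPMI + 5% FCS, with final DMSO below 0.5%. Cultures ran 7 days at 37 °C in 5% CO2 alongside untreated controls.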

The test system of a further assay is Trypanosoma brucei. The assay can be described thus: Evaluated in vitro for antitrypanosomal activity against Trypanosoma brucei. Conditions: read-out: ED50 (the source's name). In kind it is functional. In short, it runs like this:
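T. brucei bloodstream forms were grown in HMI-9 medium. 10,000 haemoflagellates per well were exposed to different drug concentrations for 4 days; ED50 was reported.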

For a further assay, the system named is Trypanosoma cruzi. The assay can be described thus: Evaluated in vitro for antitrypanosomal activity against Trypanosoma cruzi. In kind it is functional. Conditions: read-out: ED50 (the source's name). In a few lines:
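Mouse peritoneal macrophages were seeded at 30,000 per well. After 24 h, about 100,000 T. cruzi trypomastigotes were added per well with 2-fold drug dilutions, then held 4 days at 37 °C in 5% CO2. After methanol fixation and Giemsa staining, % reduction of total parasite load (free trypomastigotes plus intracellular amastigotes) versus untreated cultures was scored microscopically; ED50 was extrapolated.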

The next assay concerns the target Trypanothione reductase (Trypanosoma cruzi, UniProt P28593). The assay can be described thus: Compound was tested for inhibition of trypanothione reductase from Trypanosoma cruzi. In a few lines:
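T. cruzi trypanothione reductase assay, with trypanothione disulfide as substrate and 0.02 U TR per assay; IC50 determined over increasing compound concentrations.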

Some results are limits rather than exact numbers.

In general, CC50 refers to the concentration at which the toxic effect on the cells reaches its halfway point. High values mean lower toxicity to the cells, low ones greater toxicity to the cells. For orientation: IC50 means the midpoint of a concentration-inhibition curve. A high value points to lower potency.

Trypanothione reductase, sequence (P28593 whole entry): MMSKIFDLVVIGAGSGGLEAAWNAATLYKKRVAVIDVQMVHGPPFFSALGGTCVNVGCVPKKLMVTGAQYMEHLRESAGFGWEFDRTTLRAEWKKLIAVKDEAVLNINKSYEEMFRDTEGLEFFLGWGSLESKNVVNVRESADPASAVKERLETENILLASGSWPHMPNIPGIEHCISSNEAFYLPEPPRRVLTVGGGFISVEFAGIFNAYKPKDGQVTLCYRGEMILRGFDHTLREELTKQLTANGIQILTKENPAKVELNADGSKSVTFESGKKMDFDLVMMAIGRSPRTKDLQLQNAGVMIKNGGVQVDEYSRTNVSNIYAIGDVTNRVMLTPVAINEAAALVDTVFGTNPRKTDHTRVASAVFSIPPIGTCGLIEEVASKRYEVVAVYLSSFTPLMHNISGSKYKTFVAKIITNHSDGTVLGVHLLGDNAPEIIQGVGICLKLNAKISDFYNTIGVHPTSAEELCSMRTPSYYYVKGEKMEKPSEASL

In the case of `O=C(NNC(=O)c1ccc([N+](=O)[O-])o1)c1ccc2ccccc2c1`, the EC50 in the assay on Leishmania infantum is 8 µM; with Trypanosoma brucei it was 0.13 µM; in the assay on Trypanosoma cruzi, 4 µM. For the same molecule, the results for the CC50 (with MRC5; in assay [1]) were 2 µM and 32 µM, respectively.
`O=C(NNC(=O)c1ccc([N+](=O)[O-])o1)c1ccc([N+](=O)[O-])o1`: the EC50 in the assay with Leishmania infantum worked out at 8 µM; in the assay on Trypanosoma brucei it was 3 µM; in the assay on Trypanosoma cruzi, 3 µM. Moreover, the CC50 worked out at 4 µM in the assay on MRC5 and 32 µM in assay [1]. On Trypanothione reductase, the IC50 was over 50 µM.
For the molecule `CC(C)(C)OC(=O)NNC(=O)c1ccc([N+](=O)[O-])o1`, the EC50 was over 32 µM with Leishmania infantum, 2 µM in the assay with Trypanosoma brucei and 1 µM in the assay on Trypanosoma cruzi. In addition, the 50% cytotoxic concentration (CC50) in the assay with MRC5 is 12 µM; in assay [1] it was 32 µM. Besides, the IC50 at Trypanothione reductase was over 50 µM.
As for `O=C(NNS(=O)(=O)c1ccccc1)c1ccc([N+](=O)[O-])o1`, the EC50 in the assay on Leishmania infantum is over 32 µM; in the assay with Trypanosoma brucei it was 2 µM; in the assay on Trypanosoma cruzi it was 16 µM. In addition, the results for the CC50 (in the assay with MRC5; in assay [1]) were 4 µM and 32 µM, respectively.
Regarding `O=C(Cc1ccc2ccccc2c1)NNC(=O)c1ccc([N+](=O)[O-])o1`, the EC50 in the assay with Leishmania infantum was 8 µM; in the assay on Trypanosoma brucei, 0.59 µM; in the assay on Trypanosoma cruzi, 0.4 µM. For the same molecule, the results for the CC50 (in the assay with MRC5; in assay [1]) were 4 µM and 32 µM, respectively. Also, the IC50 against Trypanothione reductase is over 25 µM.
`O=C(NNS(=O)(=O)c1cccc2ccccc12)c1ccc([N+](=O)[O-])o1`: the EC50 in the assay with Leishmania infantum was 8 µM; in the assay with Trypanosoma brucei it was 1 µM; with Trypanosoma cruzi it was 0.8 µM. Besides, the results for the CC50 (in the assay with MRC5; in assay [1]) were 0.75 µM and 32 µM, respectively.
On to `NNC(=O)c1ccc([N+](=O)[O-])o1`, for which the EC50 with Leishmania infantum is over 32 µM; with Trypanosoma brucei, 5 µM; in the assay with Trypanosoma cruzi it was 0.5 µM. Further, the figures for the CC50 (in the assay on MRC5; in assay [1]) were 9 µM and 32 µM, respectively. The molecule further gave an IC50 against Trypanothione reductase of over 50 µM.
Regarding `COC(=O)c1ccc([N+](=O)[O-])o1`, the EC50 with Leishmania infantum, with Trypanosoma brucei and in the assay with Trypanosoma cruzi was over 32 µM throughout. The CC50 was over 32 µM in the assay with MRC5 and 32 µM in assay [1].
With `CC(C)(C)OC(=O)N[C@@H](C(=O)NNC(=O)c1ccc([N+](=O)[O-])o1)c1ccccc1`, the EC50 turned out to be 8 µM with Leishmania infantum, 0.25 µM with Trypanosoma brucei and 4 µM with Trypanosoma cruzi. For the same molecule, the figures for the CC50 (in the assay with MRC5; in assay [1]) were 6 µM and 32 µM, respectively.
Regarding `O=C(NNS(=O)(=O)c1ccc2ccccc2c1)c1ccc([N+](=O)[O-])o1`, the EC50 in the assay with Leishmania infantum was over 32 µM; with Trypanosoma brucei, 28 µM; in the assay on Trypanosoma cruzi it was over 32 µM. Besides, the CC50 in the assay on MRC5 came out at 18 µM; in assay [1], 32 µM.
Take `O=C(NNC(=O)c1cccc2ccccc12)c1ccc([N+](=O)[O-])o1`: the EC50 in the assay with Leishmania infantum worked out at 8 µM; in the assay on Trypanosoma brucei it was 0.4 µM; with Trypanosoma cruzi, 3 µM. For the same molecule, the CC50 amounted to 1 µM in the assay with MRC5 and 32 µM in assay [1].
Taken in the same sequence, the figures for `CC(C)(C)OC(=O)Nc1ccc2cc(C(=O)NNC(=O)c3ccc([N+](=O)[O-])o3)ccc2c1` were 8 µM, 0.5 µM, 1 µM, 2 µM and 32 µM.
Taken in the same sequence, the figures for `O=C(Cc1ccccc1)NNC(=O)c1ccc([N+](=O)[O-])o1` were 8 µM, 0.3 µM, 1 µM, 2 µM and 32 µM.
For the molecule `O=C(NNC(=O)c1ccc([N+](=O)[O-])o1)c1ccccc1`, the EC50 was over 32 µM with Leishmania infantum, 32 µM in the assay on Trypanosoma brucei and 16 µM in the assay on Trypanosoma cruzi. The CC50 was 17 µM in the assay with MRC5 and 32 µM in assay [1].
On to `N[C@@H](C(=O)NNC(=O)c1ccc([N+](=O)[O-])o1)c1ccccc1`, for which the results for the EC50 in the assay on Leishmania infantum, with Trypanosoma brucei and in the assay with Trypanosoma cruzi were over 32 µM, 2 µM and 2 µM, respectively. For the same molecule, the CC50 in the assay on MRC5 is 14 µM; in assay [1], 32 µM.
For the molecule `Nc1ccc2cc(C(=O)NNC(=O)c3ccc([N+](=O)[O-])o3)ccc2c1`, the EC50 in the assay with Leishmania infantum turned out to be 8 µM; in the assay on Trypanosoma brucei, 0.64 µM; with Trypanosoma cruzi it was 4 µM. In addition, the CC50 with MRC5 is 0.77 µM; in assay [1], 32 µM.
`O=C(O)c1ccc([N+](=O)[O-])o1` [5-NITRO-2-FUROIC ACID]: the EC50 is over 32 µM in the assay with Leishmania infantum, 5 µM with Trypanosoma brucei and over 32 µM in the assay on Trypanosoma cruzi. Moreover, the CC50 with MRC5 was over 32 µM; in assay [1], 32 µM.
Consider `O=C(Cn1ccnc1[N+](=O)[O-])NCc1ccccc1` [BENZNIDAZOLE], for which the CC50 in the assay on MRC5 was over 50 µM. In addition, the EC50 in the assay on Trypanosoma cruzi came to 3.13 µM.
On to `Nc1nc(N)nc(Nc2ccc([As]3SCC(CO)S3)cc2)n1` (centres undefined) [MELARSOPROL], for which the EC50 with Trypanosoma brucei was 0.2 µM.
`CC1CS(=O)(=O)CCN1/N=C/c1ccc([N+](=O)[O-])o1` (centres undefined) [NIFURTIMOX] yielded a CC50 with MRC5 of over 50 µM. Also, the EC50 in the assay on Trypanosoma cruzi stood at 0.4 µM.
